Screening results deposited in PubChem BioAssay by several laboratories.
Only some compounds are listed: those with a hit (about 2.1% of all), similar ones and a draw of the others.
Runt-CBFb FRET: inhibitors of human RUNX1 Runt domain binding to CBFb. hit rate 0.46% among 220,000. Q01196+Q13951. inhibition, % at 20 µM. Cerulean-Runt/Venus-CBFb FRET ratio 530/480, 1 h;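 active means inhibition over about 50% at 20 µM in the single-dose screen, limit read from the data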;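 further: 0% = DMSO wells and 100% = excess unlabeled CBFb competitor control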
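Buffer or medium: Tris pH 7.5 buffer with BSA. Assay system: Cerulean-labeled Runt domain protein. Amount: each fluorescent fusion protein 100 nM. Read-out basis: loss of energy transfer signal. Incubation: 1 h compound exposure, room temperature. Probe or stimulus: Venus-CBFb binding partner, 100 nM. Detection: FRET, excitation 422 nm, emission at 530 and 480 nm.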
Calpain2 inh: calpain II (pig) inhibition; AID 1236; inhibition, % at 16 µM; hit rate 0.37% among 220,000; purified calpain II, fluorogenic peptide substrate, 30 min;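 active means inhibition above about 50%, limit read from the data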
Runt-SMMHC FRET: inhibitors of human RUNX1 Runt domain binding to CBFb-SMMHC | Cerulean-Runt/Venus-CBFb-SMMHC FRET ratio 530/480, 1 h | inhibition, % at 20 µM | hit rate 0.74% among 220,000 | Q01196+Q13951 | AID 1434;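 active means mean inhibition across duplicate retests at 20 µM reaching about 50%, limit read from the data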;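 further: 0% = DMSO wells and 100% = wells with excess untagged CBFb-SMMHC; inhibitors lower the FRET ratio by blocking Runt binding to CBFb-SMMHC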
FAS TE block: inhibitors of human fatty acid synthase thioesterase domain. hit rate 0.67% among 360,000. AID 602261. inhibition, % at 15 µM. recombinant FAS-TE, OMFH fluorogenic substrate, fluorescence endpoint. P49327;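 active means compounds whose normalised, plate-corrected inhibition of enzyme fluorescence in the single-dose primary screen is 50% or more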;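 further: 0% = DMSO with enzyme and 100% = substrate without enzyme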
RanGTP-Imp inh: inhibitors of RanGTP-importin-beta interaction, primary screen, biochemical, FRET, CFP-Ran, YFP-importin-beta, homogeneous; AID 2216; cell-free CFP-Ran/YFP-importin-beta FRET ratio; inhibition, % (no concentration beside the values); hit rate 1.1% among 300,000;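 active means more than half of the replicate wells show a fall in the fluorescence ratio signal beyond about 16%, limit read from the data, passing the limit was not always enough; inconclusive means exactly half of the replicate wells pass the set limit; inactive means fewer than half of replicates pass the limit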;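 further: 0% = DMSO wells and 100% = Ran loaded with GDP instead of GTP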
YIC counter: counter-screen for RanGTP-importin-beta inhibitors: YIC FRET probe | shares compounds with RanGTP-Imp inh | Purified YIC probe, intramolecular FRET ratio YFP/CFP | IC50, µM | hit rate 40% among 1,000 | AID 435026;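 active means fitted half-maximal inhibitory concentration no more than tenfold above the top dose tested; inconclusive means flat fit with 30 to 70% activity, or poor fit; inactive means half-maximal concentration beyond tenfold above the top dose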
* hit, by the source's call; u = inconclusive; x = no result shown.

SMILES	Runt-CBFb FRET	Calpain2 inh	Runt-SMMHC FRET	FAS TE block	RanGTP-Imp inh	YIC counter
CCc1ccc(CNc2ccc3c(c2)ncn3CC)cc1	x	x	x	-6	17*	>50
Cc1ccc(S(=O)(=O)N2CCCCC2)cc1C(=O)Nc1ccc(N2CCOCC2)cc1	0	-35	-2	-9	3	x
OC(CCc1ccncc1)COc1ccccc1 (stereo unspecified)	x	x	x	-8	-1	x
COc1ccc(C(=O)Nc2ccc(S(=O)(=O)Nc3onc(C)c3C)cc2)cc1	-1	-9	-7	-2	27*	>50
C#CCOc1ccc2c3c(c(=O)oc2c1)CCCC3	x	x	x	23	3	x
CN(Cc1ccc(F)cc1)C(=O)c1ccc(NS(=O)(=O)c2ccccc2)cc1	x	x	x	0	-3	x
CN1CCN(C(=O)c2cc3nc(-c4ccccc4)cc(C(F)(F)F)n3n2)CC1	-3	-137	2	-2	22*	>50
CN(C)S(=O)(=O)c1cccc(NC(=O)CNC2CCCCC2)c1	-2	-5	0	-3	27*	>50
Cc1ccc(Nc2cc(C)nn2-c2nc(C)cc(C)n2)cc1	-1	-30	-2	3	24*	>50
COc1ccc([N+](=O)[O-])cc1NC(=O)COC(=O)C1CC1	-1	23	-3	-10	-1	x
O=C(O)CCC(=O)N1N=C(c2ccccc2)CC1c1ccc2c(c1)OCO2 (stereo unspecified)	x	x	x	-4	-1	x
CC(C)n1nccc1NC(=O)COC(=O)c1ccc(NC(N)=O)cc1	x	x	x	-2	x	x
CN(C)c1ccc(/C=C(\NC(=O)c2ccccc2)C(=O)NCc2ccncc2)cc1	x	x	x	-4	23*	>50
O=C(NCc1ccccn1)c1ccc(NS(=O)(=O)c2ccccc2)cc1	x	x	x	-3	2	x
O=C(O)CCc1ccc(-c2ccc(F)cc2)n1CC1CCCO1 (stereo unspecified)	12	-285	21	-6	1	x
Cc1sc2nc(SCC(=O)NCc3ccco3)n(-c3ccccc3)c(=O)c2c1C	-2	-26	-2	1	23*	>50
C=C(C)Cn1c(SCC(=O)O)nnc1-c1ccc(OC)cc1	-1	-31	1	-6	22*	>50
O=[N+]([O-])c1ccccc1S(=O)(=O)N1CCN(C2CCN(Cc3ccccc3)CC2)CC1	x	x	x	-7	-2	x
CCC(CC)COC(=O)C(C#N)c1nc2ccccc2nc1N1CCN(CC)CC1 (stereo unspecified)	20	-108	40	15	14	x
Cc1[nH]c(=O)[nH]c(=S)c1C(=O)Nc1ccc(Cl)c(Cl)c1	x	x	x	-1	2	x
Cc1ccc(-c2cc3nc(-c4ccccc4)cc(N4CCC5(CC4)OCCO5)n3n2)cc1	-5	-90	-3	28	29*	5.6*
Cc1ccc(NC(=O)CSCC(=O)NC2(C)CCS(=O)(=O)C2)cc1 (stereo unspecified)	x	x	x	-3	x	x
Cc1c(O)c(CN2CCCCC2)cc2c1oc(=O)c1ccccc12	-3	13	-1	-2	-2	x
c1ccc2c(c1)nc(N1CCOCC1)c1nnnn12	12	-52	20	-7	u	x
Cc1ccc2nc(NS(=O)(=O)c3cn(C)nc3C)sc2c1	x	x	x	-2	-3	x
SMILES	Runt-CBFb FRET	Calpain2 inh	Runt-SMMHC FRET	FAS TE block	RanGTP-Imp inh	YIC counter
Cc1noc(C)c1NC(=O)N(C)C[C@@H]1Oc2ccc(N(C)C)cc2CC(=O)N([C@H](C)CO)C[C@H]1C	x	x	x	x	x	>50
COc1ccc(C(=O)O)cc1S(=O)(=O)N(C)C	0	-13	-1	-3	26*	>50
N#Cc1ccc(CN2CCN(C(=O)CN3C(=O)NC4(CCCC4)C3=O)CC2)cc1	x	x	x	4	x	x
CCc1c(C)c(C#N)c2nc3ccccc3n2c1NCCN(C)C	16	-336	26	-3	u	x
COc1ccc(C)cc1S(=O)(=O)Nc1cccc(-c2ccc(N3CCCCCC3)nn2)c1	x	x	x	31	3	x
CCOC(=O)c1ccc2[nH]cc(C(C)=O)c(=O)c2c1	3	-29	3	-10	21*	14*
N#C/C(=C\c1ccc(-c2ccc(F)cc2)o1)C(=O)Nc1nc(-c2cccs2)cs1	-9	12	-32	-10	19*	>50
CCOCCCNC(=S)NCCCNc1nc2cc3c(cc2cc1C#N)OCO3	20	-430	129*	-5	56*	13*
COCCNC(=O)C(C)OC(=O)c1cc2occc2n1C (stereo unspecified)	2	11	0	-4	19*	>50
